Data reported in ChEMBL document CHEMBL1275413, “Comparison of antimicrobial resistance profiles among extended-spectrum-beta-lactamase-producing and acquired AmpC beta-lactamase-producing Escherichia coli isolates from Canadian intensive care units” (2008).
≈ marks a conversion by molar mass, not a printed value.

Experiments:
Format in all cases: functional
Escherichia coli [1] = assay: Antibacterial activity against ESBL-producing Escherichia coli isolate by broth microdilution method
Summary of the method: (§1)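 Clinical E. coli isolates from Canadian ICUs (CAN-ICU), one per patient and site, genotypically confirmed ESBL or acquired AmpC producers. AmpC groups (EBC, DHA, FOX, CIT) were typed by multiplex PCR and sequencing. Isolates were stored at −80°C in skim milk and subcultured twice from frozen stock. MICs were determined in triplicate by CLSI broth microdilution.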

Escherichia coli [2] = assay: Antibacterial activity against AmpC-producing Escherichia coli assessed as resistant isolates by broth microdilution method
Summary of the method: (§2)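 ICU clinical E. coli isolates, with ESBL or acquired AmpC genotype confirmed (AmpC families by multiplex PCR and sequencing), were stored at −80°C in skim milk and subcultured twice from frozen stock. MICs were determined in triplicate by CLSI broth microdilution. The panel included ampicillin, piperacillin-tazobactam, ceftriaxone, cefepime, cefoxitin, gentamicin, fluoroquinolones, carbapenems, doxycycline, tigecycline and trimethoprim-sulfamethoxazole.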

Escherichia coli [3] = assay: Antibacterial activity against AmpC-producing Escherichia coli isolate by broth microdilution method; summary of the method: as §1
Escherichia coli [4] = assay: Antibacterial activity against ESBL-producing Escherichia coli assessed as resistant isolates by broth microdilution method; summary of the method: as §2
Escherichia coli [5] = assay: Antibacterial activity against ESBL-producing Escherichia coli assessed as sensitive isolates by broth microdilution method; summary of the method: as §1
Escherichia coli [6] = assay: Antibacterial activity against AmpC-producing Escherichia coli assessed as sensitive isolates by broth microdilution method; summary of the method: as §1
Escherichia coli [7] = assay: Antibacterial activity against ESBL-producing Escherichia coli assessed as sensitive isolates by broth microdilution method in presence of Tazobactam; summary of the method: as §1
Escherichia coli [8] = assay: Antibacterial activity against ESBL-producing Escherichia coli isolate by broth microdilution method in presence of Tazobactam; summary of the method: as §1
Escherichia coli [9] = assay: Antibacterial activity against ESBL-producing Escherichia coli assessed as resistant isolates by broth microdilution method in presence of Tazobactam; summary of the method: as §2
Escherichia coli [10] = assay: Antibacterial activity against AmpC-producing Escherichia coli isolate by broth microdilution method in presence of Tazobactam; summary of the method: as §1
Escherichia coli [11] = assay: Antibacterial activity against AmpC-producing Escherichia coli assessed as sensitive isolates by broth microdilution method in presence of Tazobactam; summary of the method: as §1

| Molecule | MIC (Escherichia coli [1]) | MIC50 (Escherichia coli [1]) | MIC90 (Escherichia coli [1]) | Activity (Escherichia coli [2]) | MIC (Escherichia coli [3]) | MIC50 (Escherichia coli [3]) | MIC90 (Escherichia coli [3]) | Activity (Escherichia coli [4]) | Activity (Escherichia coli [5]) | Activity (Escherichia coli [6]) | Activity (Escherichia coli [7]) | MIC50 (Escherichia coli [8]) | MIC90 (Escherichia coli [8]) | Activity (Escherichia coli [9]) | MIC50 (Escherichia coli [10]) | MIC90 (Escherichia coli [10]) | Activity (Escherichia coli [11]) |
| --- | --- | --- | --- | --- | --- | --- | --- | --- | --- | --- | --- | --- | --- | --- | --- | --- | --- |
| CC1(C)S[C@@H]2[C@H](NC(=O)[C@H](N)c3ccccc3)C(=O)N2[C@H]1C(=O)O [AMPICILLIN] | > 256 µg/mL | > 256 µg/mL | > 256 µg/mL | 100% | > 256 µg/mL | > 256 µg/mL | > 256 µg/mL | 100% |  |  |  |  |  |  |  |  |  |
| CO/N=C(\C(=O)N[C@@H]1C(=O)N2C(C(=O)[O-])=C(C[N+]3(C)CCCC3)CS[C@H]12)c1csc(N)n1 [CEFEPIME] |  | 8 µg/mL (≈ 16.6 µM) | 32 µg/mL (≈ 66.6 µM) |  | ≤ 1 µg/mL | ≤ 1 µg/mL | ≤ 1 µg/mL | 11.1% | 50% | 100% |  |  |  |  |  |  |  |
| CO[C@@]1(NC(=O)Cc2cccs2)C(=O)N2C(C(=O)O)=C(COC(N)=O)CS[C@@H]21 [CEFOXITIN] |  | 8 µg/mL (≈ 18.7 µM) | 32 µg/mL (≈ 74.9 µM) | 100% |  | 256 µg/mL (≈ 599 µM) | > 256 µg/mL | 16.7% | 61.1% |  |  |  |  |  |  |  |  |
| CO/N=C(\C(=O)N[C@@H]1C(=O)N2C(C(=O)O)=C(CSc3nc(=O)c(O)nn3C)CS[C@H]12)c1csc(N)n1 [CEFTRIAXONE] |  | 128 µg/mL (≈ 231 µM) | > 256 µg/mL | 11.1% |  | 16 µg/mL (≈ 28.9 µM) | 64 µg/mL (≈ 115 µM) | 83.3% | 5.6% | 44.4% |  |  |  |  |  |  |  |
| O=C(O)c1cn(C2CC2)c2cc(N3CCNCC3)c(F)cc2c1=O [CIPROFLOXACIN] |  | > 16 µg/mL | > 16 µg/mL | 11.1% |  | ≤ 0.06 µg/mL | > 16 µg/mL | 83.3% | 16.7% | 85.2% |  |  |  |  |  |  |  |
| C[C@H]1c2cccc(O)c2C(=O)C2=C(O)[C@]3(O)C(=O)C(C(N)=O)=C(O)[C@@H](N(C)C)[C@@H]3[C@@H](O)[C@@H]21.O [DOXYCYCLINE] |  | 4 µg/mL | 64 µg/mL | 18.5% |  | 2 µg/mL | 64 µg/mL | 33.3% | 61.1% | 66.7% |  |  |  |  |  |  |  |
| C[C@@H](O)[C@H]1C(=O)N2C(C(=O)O)=C(S[C@@H]3CN[C@H](C(=O)Nc4cccc(C(=O)O)c4)C3)[C@H](C)[C@H]12 [ERTAPENEM] |  | 0.12 µg/mL (≈ 0.252 µM) | 0.25 µg/mL (≈ 0.526 µM) |  |  | 0.12 µg/mL (≈ 0.252 µM) | 0.5 µg/mL (≈ 1.05 µM) |  | 100% | 100% |  |  |  |  |  |  |  |
| C[C@H]1COc2c(N3CCN(C)CC3)c(F)cc3c(=O)c(C(=O)O)cn1c23.C[C@H]1COc2c(N3CCN(C)CC3)c(F)cc3c(=O)c(C(=O)O)cn1c23.O [LEVOFLOXACIN] |  | 16 µg/mL | 32 µg/mL | 26.6% |  | ≤ 0.06 µg/mL | 16 µg/mL | 83.3% | 16.7% | 88.9% |  |  |  |  |  |  |  |
| C[C@@H](O)[C@H]1C(=O)N2C(C(=O)O)=C(S[C@@H]3CN[C@H](C(=O)N(C)C)C3)[C@H](C)[C@H]12 [MEROPENEM] | ≤ 0.12 µg/mL | ≤ 0.12 µg/mL | ≤ 0.12 µg/mL |  | ≤ 0.12 µg/mL | ≤ 0.12 µg/mL | ≤ 0.12 µg/mL |  | 100% | 100% |  |  |  |  |  |  |  |
| CCN1CCN(C(=O)N[C@@H](C(=O)N[C@@H]2C(=O)N3[C@@H]2SC(C)(C)[C@@H]3C(=O)O)c2ccccc2)C(=O)C1=O [PIPERACILLIN] |  |  |  |  |  |  |  |  |  |  | 94.4% | 2 µg/mL | 8 µg/mL | 5.6% | 2 µg/mL | 8 µg/mL | 100% |
| CN(C)c1cc(NC(=O)CNC(C)(C)C)c(O)c2c1C[C@H]1C[C@H]3[C@H](N(C)C)C(O)=C(C(N)=O)C(=O)[C@@]3(O)C(O)=C1C2=O [TIGECYCLINE] |  | 0.5 µg/mL (≈ 0.854 µM) | 1 µg/mL (≈ 1.71 µM) |  |  | 0.25 µg/mL (≈ 0.427 µM) | 0.5 µg/mL (≈ 0.854 µM) |  | 100% | 100% |  |  |  |  |  |  |  |
| GENTAMICIN |  | 1 µg/mL | 16 µg/mL | 3.7% |  | < 0.25 µg/mL | 8 µg/mL | 27.8% | 66.7% | 88.9% |  |  |  |  |  |  |  |
